# Results from paper PMC11605122 (Nature Communications, 2024).
# Experiments:
# [1] = intrahepatic triglyceride content; type: in vivo, mouse; conditions: DIO mice
# [2] = test system: pancreatic islets from DIO mice; assay: ex vivo glucose-stimulated insulin secretion; type: cell-based, mouse; conditions: 500 nM G49, 1 or 24 h
# Procedure, shortened: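 Islets were plated at 100 per 3 mL and treated the next day with 500 nM test compound for 1 or 24 h. After 1 h preincubation in KRB (2.8 mM glucose, 0.25% BSA, pH 7.4, 37 °C), batches of 3 islets were stimulated 1 h with 2.8 or 16.7 mM glucose. Insulin was measured by ELISA and normalised per islet; n = 4 mice.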
# [3] = eWAT and iWAT weight; type: in vivo, mouse
# [4] = test system: primary mouse hepatocytes; assay: FGF21 release and gene expression in primary hepatocytes; type: cell-based; conditions: 500 nM G49, 16 h
# Procedure, shortened: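 Primary hepatocytes came from non-fasted male C57BL/6J mice fed HFD for 12 weeks, with or without in vivo treatment, by two-step collagenase perfusion. Cells were spun at 60 × g, purified on isotonic Percoll (1:1) at 230 × g and seeded on collagen. They were cultured 24 h at 37 °C, 5% CO2 before exposure to the test compound.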
# [5] = plasma insulin; type: in vivo, mouse; conditions: DIO mice
# Procedure, shortened: (§1)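 Plasma ALT was read with Reflotron strips and plasma TGs by colorimetric assay. Serum FGF21 and plasma adiponectin and insulin were measured by ELISA.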
# [6] = blood glucose; type: in vivo, mouse
# Procedure, shortened: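 DIO mice were fed 60%-fat HFD from 8 weeks of age, for 12 weeks (males) or 24 weeks (females); one male cohort was housed at 30 °C. The test compound was given s.c. every 2 days in 50 mM sodium phosphate/300 mM mannitol pH 6.9. Glucose and ketone bodies were read in tail-vein blood.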
# [7] = test system: brown adipocytes; assay: fatty acid oxidation in brown adipocytes; type: cell-based, mouse; conditions: G49, brown adipocytes
# Procedure, shortened: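 Palmitate oxidation to CO2 and to acid-soluble material (acyl-carnitine, Krebs cycle intermediates, acetyl-CoA) was measured in primary hepatocytes or differentiated brown adipocytes, with or without 500 nM test compound.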
# [8] = F4/80 and TH immunostaining of eWAT; type: in vivo, mouse; conditions: G49, 6 h
# [9] = test system: BAT, eWAT, iWAT; assay: UCP1 and TH protein; type: in vivo, mouse
# [10] = plasma FFAs; type: in vivo, mouse; conditions: for plasma FFA elevation: DIO mice
# [11] = test system: brown adipocytes; assay: thermogenic gene expression and UCP1 in brown adipocytes; type: cell-based, mouse; conditions: G49, brown adipocytes
# Procedure, shortened: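 Brown preadipocytes were immortalised by retroviral SV40 Large T (20% FBS, 8 μg/mL polybrene, 48 h) at 70–80% confluence. Differentiation began with 2 days in induction medium (0.5 μM dexamethasone, 0.5 mM IBMX, indomethacin, 1 μM rosiglitazone).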
# [12] = test system: eWAT stromal vascular fraction; assay: immune cell populations in eWAT SVF; type: in vivo, mouse
# Procedure, shortened: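 eWAT was digested, stopped with EDTA, filtered at 100 µm and red cells lysed in ACK. The SVF was stained 20 min at RT in FACS buffer (1 mM EDTA, 25 mM HEPES, 1% FBS in PBS) with a panel including CD45, CD11b, F4/80, Ly6G, CD11c, CD206, SiglecF, T/NK markers and IL-4, or isotype controls. Acquisition was on a FACSCanto II.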
# [13] = liver-to-body weight ratio; type: in vivo, mouse; conditions: DIO mice, G49, 6 h
# [14] = plasma TGs; type: in vivo, mouse; conditions: DIO mice, G49, time course
# Procedure, shortened: as §1
# [15] = body weight, HFD-fed; type: in vivo, mouse
sequence,measurement,setting,value
HSQGTFTSDYSKYLEEEAVRLFIC (40 kDa PEG) WLMNT-amide acetate salt [G49],hepatic lipid overload,"[1]; G49 + GCGRant, 6 h",hepatic lipid overload and ALT elevation were not observed
same,liver triglycerides,"[1]; G49, time course","elevated at 3–12 h post-injection, peaking at 6 h"
same,insulin secretion,[2],also observed by ex vivo treatment of pancreatic islets from DIO mice with G49
same,"fat depots (eWAT, iWAT)","[3]; DIO mice, G49 + ATGLi, 72 h",without reduction in fat depots
same,eWAT and iWAT depots,"[3]; FGF21Alb-KO mice, G49, 1 week",a partial reduction of eWAT and iWAT depots
same,FGF21 release and Sir2 expression,[4],increased FGF21 levels released to the culture medium and Sir2 expression
same,plasma insulin,"[5]; G49 + ATGLi, 6 h",plasma insulin was partly reduced
same,peak in insulin secretion,"[5]; G49 + Ex9-39, 6 h",Ex9-39 totally abolished this increase
same,peak in insulin secretion,"[5]; G49 + GCGRant, 6 h",partially blocked by the GCGRant
same,"plasma insulin, early","[5]; G49, 6 h",a rise in plasma insulin
same,blood glucose and adiposity,"[6]; female DIO mice, G49, 1 week",efficacy of G49 in reducing blood glucose and adiposity was also found in female mice
same,blood glucose and adiposity,"[6]; male DIO mice at thermoneutrality (30 °C), G49",in male mice housed at thermoneutrality
same,Cpt1b expression and FAO,[7],increased Cpt1b gene expression and FAO
same,F4/80 and TH positive immune cells,[8],F4/80 and Tyrosine Hydroxylase (TH) positive immune cells were found in some eWAT areas
same,UCP1 protein,"[9]; Adipoq−/− mice, G49",no increase in UCP1 protein levels was found
same,UCP1 expression in BAT,"[9]; DIO mice, G49 + ATGLi, 72 h",suppression of G49 effects on UCP1 expression and BAT temperature
same,UCP1 protein in BAT,"[9]; DIO mice, G49 + GCGRant",did not present an increase in UCP1 protein levels
same,UCP1 and TH protein in BAT,"[9]; DIO mice, G49, 1 week","increase in thermogenic-related genes (Cpt1b, Dio2, CoxIVi1, Ucp1, Th, Fgf21) and protein levels of UCP1 and TH in BAT"
same,UCP1 protein in BAT,"[9]; FGF21Alb-KO mice, G49, 1 week",a lower effect of G49 in increasing in UCP1 protein levels in BAT
same,UCP1 protein in BAT,"[9]; FGF21Alb-KO mice, G49 plus recombinant murine FGF21",markedly increased UCP1 protein levels and BAT temperature
same,UCP1 and TH protein,"[9]; eWAT, G49, 1 week",higher UCP1 and TH protein content
same,UCP1 protein,"[9]; iWAT, G49, 1 week",a similar improvement was found
same,plasma FFA elevation,"[10]; G49 + Ex9-39, 6 h",retained its effect in elevating FFAs in the presence of Ex9-39
same,plasma FFA elevation,"[10]; G49 + GCGRant, 6 h",abolished the acute effects of G49 in reducing total and visceral adiposity at 6 h post-injection and FFA elevation
same,plasma FFAs,"[10]; UCP1−/− mice, G49, 6 h",showed elevations in FFAs (at 6 h)
same,plasma FFAs,"[10]; irradiated DIO mice, G49, 6 h",the elevation of FFAs was preserved
same,plasma FFAs,"[10]; lean Gcgr−/− mice, single injection of G49, 1–6 h",did not elevate plasma FFAs at 1–6 h in Gcgr^−/− mice
same,lipolysis at 6 h and 1 h,"[10]; lean or DIO mice, G49","increased lipolysis at 6 h, but not at 1 h post-injection"
same,thermogenic gene expression and UCP1 protein,[11],"up-regulated lipolysis, thermogenic gene expression (Ucp1, Ppargc1a, Sir2) and UCP1 protein levels in BA"
same,eWAT beiging signature,"[12]; DIO mice, G49 + ATGLi, 6 h",absence of the eWAT beiging signature
same,beige immune signature of SVF,"[12]; DIO mice, G49 + GCGRant, 6 h",loss of the beige immune signature of the SVF
same,Cd206+/Cd11c+ ratio in neutrophils,"[12]; SVF of eWAT, G49, 6 h",increased the Cd206^+/Cd11c^+ ratio
same,M2 and M1 macrophages,"[12]; SVF of eWAT, G49, 6 h","increase in M2 (Cd206^+) subpopulation, concomitantly with a decrease in M1 (Cd11c^+) cells"
same,eosinophils (SiglecF+/Cd11b+/Cd11c−),"[12]; SVF of eWAT, G49, 6 h",infiltration of eosinophils
same,neutrophil infiltration (Cd11b+Ly6g+),"[12]; SVF of eWAT, G49, 6 h",reduction in neutrophil infiltration
same,liver-to-body weight ratio,[13],"an increase in lipid accumulation analyzed by H&E and oil-red O staining of liver sections, liver-to-body weight ratio, and alanine aminotransferase (ALT) activity"
same,circulating TGs,[14],reached maximal levels at 24 h and decreased to basal levels at 48 h post-G49 treatment
same,body weight,"[15]; Adipoq−/− DIO mice, G49, 3–7 days",body weight stabilized in the period of 3–7 days in Adipoq^−/− mice
same,body weight,"[15]; DIO female mice, G49, 1 week",Body weight loss in the absence of a reduction in cumulative food intake
same,body weight,"[15]; DIO mice, G49 + Ex9-39 + GCGRant",failed to decrease body weight in the presence of both antagonists
same,body weight loss,"[15]; DIO mice, G49 without ATGLi, 72 h",11.8 ± 0.51%
same,body weight loss,"[15]; DIO mice, G49 without antagonist, day 7 (antagonist experiment)",23.2 ± 1.45%
same,body weight,"[15]; FGF21Alb-KO mice, HFD, G49, 3–7 days",body weight stabilized in G49-treated FGF21^Alb-KO mice in the period of 3–7 days
same,body weight,"[15]; UCP1−/− mice, HFD, G49, beyond 72 h",did not lose weight beyond this time-point
same,effect in lean mice,"[15]; lean mice, G49","mild and changes were found only in the short-term body weight loss, the early lipolytic response and the reduction of eWAT"
same,body weight loss,"[15]; male DIO mice, G49 20 nmol/kg, 1 week",6.9 ± 0.89%
same,body weight loss,"[15]; male mice, normal cycle, G49, 1 week",16.1 ± 0.72%
same,body weight loss,"[15]; male mice, reversed light/dark cycle, G49, 1 week",20.1 ± 0.49%
